Ki and IC50 data for six compounds are collected here from ChEMBL document CHEMBL1144432, “New inhibitors of rabbit muscle triose-phosphate isomerase” (Bioorg Med Chem Lett, 2005).

For test [1], the target named is T1, Triosephosphate isomerase (Oryctolagus cuniculus, UniProt P00939). The experiment in a line: Binding affinity against rabbit muscle triose-phosphate isomerase. Set-up: species or system Muscle tissue. In a few lines:
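Rabbit muscle TIM, converting G3P to DHAP, was coupled to a large excess of glycerol-3-phosphate dehydrogenase. NADH consumption was followed at 340 nm. The G3P level was estimated enzymatically with the same coupled system. The cuvette was preincubated 10 min at 25 C, and the reaction was started with G3P (0–250). Inhibitor was tested at 0–30 µM, with inhibition analysed on double-reciprocal plots against 1/[G3P].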

Test [2] is described as follows: Binding affinity against class II fructose-bisphosphate aldolase.
A short description of test [3]: Inhibitory concentration against class II fructose-bisphosphate aldolase.
The target of test [4] is T1, Triosephosphate isomerase. Briefly: Inhibitory concentration against rabbit muscle triose-phosphate isomerase. More on the design: species or system Muscle tissue.

T1 sequence (P00939 whole entry): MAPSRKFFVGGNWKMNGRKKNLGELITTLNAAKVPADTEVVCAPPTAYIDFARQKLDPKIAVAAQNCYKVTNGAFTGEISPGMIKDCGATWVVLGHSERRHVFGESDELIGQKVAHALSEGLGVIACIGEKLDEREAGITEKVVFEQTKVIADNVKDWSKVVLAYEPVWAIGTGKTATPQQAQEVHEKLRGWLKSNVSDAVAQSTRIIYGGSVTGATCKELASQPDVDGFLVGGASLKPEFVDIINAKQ

For `NNC(=O)COP(=O)(O)O` [PHOSPHORIC ACID MONOHYDRAZINOCARBONYLMETHYL ESTER], the Ki worked out at 111 µM in test [1] and 0.34 µM in test [2].
For `O=C(COP(=O)(O)O)NO` [PHOSPHOGLYCOLOHYDROXAMATE], in that order: 3 µM and 0.01 µM.
With `NNC(=O)CCP(=O)(O)O`, the half-inhibitory concentration (IC50) in test [3] turned out to be 3630 µM; in test [4], 27000 µM.
The matching figures for `N/C(CCP(=O)(O)O)=N\O`: 3420 µM and 9600 µM.
As to `O=C(CCP(=O)(O)O)NO`, the inhibitory constant (Ki) in test [1] was found to be 159 µM; in test [2], 145 µM.
Consider `N/C(COP(=O)(O)O)=N/O`, for which the values for the Ki in test [1] and in test [2] were 4.5 µM and 2.3 µM, respectively.
